Among all 360,000 compounds or so, about 1,400 (0.39%) were called active. What follows is part of a selection rich in actives, with near analogues and random picks from the rest. A number with no mark means an inactive call.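 The calls were made as follows: active = pattern-corrected inhibition above about 35%, with an unprinted fluorescence ratio check between 0.5 and 1.5 (limit read from the data, passing the limit was not always enough); inactive = the rest.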
target: COP9 signalosome complex subunit 5 (Homo sapiens) (UniProt Q92905); assay: inhibitors of CSN-mediated cullin deneddylation, primary screen, biochemical, fluorescence polarization, uHTS (AID 651999); details: Purified CSN, SCF-Nedd8-OG deneddylation, at 12.5 µM, active compounds read high;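 also: 0% = enzyme with substrate and 100% = substrate without enzyme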
Method in brief: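 Test system: purified human Csn5 enzyme expressed in HEK293T cells. Amount: 0.24 nM enzyme. Reagent: SCFSkp2-Nedd8OG substrate at 10 nM final. Schedule: 90 min incubation of compound, enzyme and substrate at room temperature. Detection: fluorescence polarization. Read-out: % inhibition of substrate cleavage by Csn5.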

COP9 signalosome complex subunit 5 (Homo sapiens), sequence (Q92905 whole entry, looked up, one chain of several): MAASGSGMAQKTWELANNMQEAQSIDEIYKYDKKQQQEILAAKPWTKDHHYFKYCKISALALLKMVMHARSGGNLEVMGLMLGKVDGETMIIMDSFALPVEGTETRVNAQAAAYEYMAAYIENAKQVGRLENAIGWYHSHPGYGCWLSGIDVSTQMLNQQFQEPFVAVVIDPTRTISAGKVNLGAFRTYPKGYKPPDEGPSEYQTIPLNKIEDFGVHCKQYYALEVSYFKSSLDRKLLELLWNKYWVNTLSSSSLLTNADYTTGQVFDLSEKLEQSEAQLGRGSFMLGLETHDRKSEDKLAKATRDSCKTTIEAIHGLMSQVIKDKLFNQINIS

Structure (SMILES)	inhibition
Cc1ccc(OCC(=O)Oc2ccccc2[N+](=O)[O-])cc1	1.14%
CC1COc2ccccc2N1S(=O)(=O)c1ccccc1 (stereo not given)	-12.8%
Cn1c2c(c(=O)n(C)c1=O)[C@@H]1c3c(ccc4ccccc34)OC[C@@H]1CO2	0.02%
O=C(NCCCn1ccnc1)c1cc2c(s1)CCCC2	0.16%
Cc1ccc([C@H]2C[C@H](O)[C@@H](n3cc(COC(=O)c4ccccc4)nn3)CN2CC2CCCCC2)cc1	-1.77%
O=c1ccc(-c2ccc(S(=O)(=O)Nc3ccccc3)o2)n[nH]1	6.31%
Cc1ccc(-c2ccc(CN3C(C)C(=O)N(Cc4cn(CCC5OCCCO5)nn4)CCS3(=O)=O)cc2)cc1 (stereo not given)	0.07%
C=CCSc1nc2c(c(=O)[nH]1)C(C(C)C)C(C#N)=C(N)O2 (stereo not given)	-4.61%
C=CCn1c(SCc2cccc(F)c2)nc2cc(C(=O)N3CCC(C(N)=O)CC3)ccc2c1=O	0.76%
Cc1cc(O)c(C(=O)/C=C/c2c(F)c(F)c(F)c(F)c2F)c(=O)o1	43.9% (active)
Cc1cccc(-c2cnc(C(O)c3ccc4ccccc4c3)[nH]2)c1 (stereo not given)	39.3% (active)
CC(=O)Nc1ccc(C(=O)NNC(=O)CCCCC(=O)NNC(=O)c2ccc(NC(C)=O)cc2)cc1	2.24%
CC1(C)C=Cc2c(ccc3c2OC[C@@H](c2ccc(O)cc2O)C3)O1	1.92%
Cc1ccc(CSCC2Nc3ccc(C(=O)N4CCN(c5ccc(F)cc5)CC4)cc3NC2=O)cc1 (stereo not given)	25.2%
Cc1nc(SCC(=O)NC2CCCCC2C)c(C#N)c(C)c1C (stereo not given)	0.75%
COc1ccc(-n2c(SCC(=O)Nc3sc4c(c3C#N)CCCC4)nnc2-c2ccc(O)cc2)cc1	50.2% (active)
CCCSc1nc2[nH]ncc2c(=O)[nH]1	0.78%
COC1=C/C(=C/c2c(N)n3nc(CC(=O)N4CCOCC4)sc3nc2=O)C=CC1=O	16.1%
O=C(CC[C@H]1O[C@@H](n2ccc(=O)[nH]c2=O)[C@H](O)[C@@H]1O)N[C@H](Cc1ccccc1)C(=O)NCc1ccco1	-1.91%
COc1ccc(CCN(Cc2cc3cccc(C)c3[nH]c2=O)C(=O)N2CCCC2)cc1OC	2.45%
N#C/C(=C\C1=C(N2CCOCC2)C(=C\c2ccccc2)/CC1)C(=O)Nc1ccccc1F	59.9% (active)
FC(F)(F)c1ccccc1Cc1c(-c2ccccc2)nc2c3ccccc3ccn12	3.57%
Oc1ccc(N=Cc2c(O)ccc3ccccc23)cc1	58.2% (active)
CN1CCN(CCCNC(=O)c2ccc(/C=C3\Oc4ccccc4N(Cc4ccc(Cl)cc4)C3=O)cc2)CC1	119% (active)
COc1ccc2c(c1)OC(O)(C(F)(F)C(F)F)CC2=O (stereo not given)	2.02%

Reference: PubChem BioAssay AID651999 (Sanford-Burnham Center for Chemical Genomics, 2013)
